Measured values as given in ChEMBL document CHEMBL2375286, “Design and synthesis of a series of α-benzyl phenylpropanoic acid-type peroxisome proliferator-activated receptor (PPAR) gamma partial agonists with improved aqueous solubility” (Bioorg Med Chem, 2013).
In brackets after ≈: the same amount, converted by molar mass. Activity calls are given as the source filed them. The rule behind the calls is not given here.

Experiments:
[1] = biological target: T1, Peroxisome proliferator-activated receptor gamma (Homo sapiens, UniProt P37231); assay: Agonist activity at human PPAR-gamma1 LBD (176 to 477) transfected in african green monkey CV1 cells after 40 hrs by beta galactosidase-based luciferase reporter gene assay; format: cell-based, CV-1
T1 sequence (P37231 whole entry): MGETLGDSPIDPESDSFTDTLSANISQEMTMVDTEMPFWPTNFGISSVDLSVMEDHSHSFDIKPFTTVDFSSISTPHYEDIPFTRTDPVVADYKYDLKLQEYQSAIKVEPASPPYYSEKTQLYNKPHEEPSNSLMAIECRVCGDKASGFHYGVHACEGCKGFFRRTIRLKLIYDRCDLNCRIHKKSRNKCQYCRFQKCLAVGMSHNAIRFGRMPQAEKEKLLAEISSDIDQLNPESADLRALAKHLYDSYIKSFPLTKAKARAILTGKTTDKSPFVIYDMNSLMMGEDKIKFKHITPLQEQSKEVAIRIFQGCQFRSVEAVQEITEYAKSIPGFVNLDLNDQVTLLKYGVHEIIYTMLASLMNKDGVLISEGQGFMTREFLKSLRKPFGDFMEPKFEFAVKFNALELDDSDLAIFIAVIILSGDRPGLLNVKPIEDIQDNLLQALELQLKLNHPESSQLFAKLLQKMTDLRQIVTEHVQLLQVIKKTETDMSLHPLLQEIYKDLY
Outline: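 CV-1 cells seeded at 0.5×10^5 per well, cultured 24 h, then lipofected for 5 h. Transfection mix: 30 ng GAL4-PPAR chimeric receptor plasmid, 250 ng MH100x4-tk-luc reporter, 350 ng pCMX-βGAL for normalization, 120 ng pGEM4 carrier. Compounds added for 40 h, then luciferase and βGAL read in lysates. Activity scaled between 0.1% DMSO (minimum) and 10^-5 M rosiglitazone maleate (maximum). EC50 is the concentration giving 50% of maximal reporter activity.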

[2] = biological target: T2, Peroxisome proliferator-activated receptor gamma (Homo sapiens) (UniProt P37231); assay: Agonist activity at human PPAR-gamma1 LBD (176 to 477) transfected in african green monkey CV1 cells after 40 hrs by beta galactosidase-based luciferase reporter gene assay relative to rosiglitazone; format: cell-based; conditions: CV-1
T2 sequence (whole entry): T1 sequence (P37231 whole entry)
Outline: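 GAL4-PPAR chimera transactivation in CV-1 cells (0.5×10^5/well, 24 h), lipofected 5 h with 30 ng receptor plasmid, 250 ng MH100x4-tk-luc reporter, 350 ng pCMX-βGAL normalisation plasmid, 120 ng pGEM4 carrier. Compounds for 40 h. Luciferase and βGAL read from lysates. Activity scaled between 0.1% DMSO (minimum) and 10^-5 M rosiglitazone maleate (maximum). EC50 = concentration giving 50% maximal reporter activity.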

[3] = Thermodynamic solubility of the compound in phosphate buffer at pH 7.2 to 7.4 after 48 hrs by UV-HPLC analysis; format: physicochemical; conditions: read-out: Therm_solubility
Outline: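 About 1 mg of compound ground and suspended in 1.0 mL phosphate buffer (pH 7.2–7.4), then shaken 48 h at 25 °C. Suspension filtered (0.45 μm), filtrate diluted in CH3CN and analysed by HPLC with UV detection at 254 nm. Concentration taken from a calibration curve and corrected for dilution.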

[4] = biological target: T3, Peroxisome proliferator-activated receptor gamma (Mus musculus) (UniProt P37238); assay: Agonist activity at PPAR-gamma in mouse 3T3-L1 cells assessed as adipocyte differentiation after 6 days by Oil Red O staining; format: cell-based
T3 sequence (whole entry): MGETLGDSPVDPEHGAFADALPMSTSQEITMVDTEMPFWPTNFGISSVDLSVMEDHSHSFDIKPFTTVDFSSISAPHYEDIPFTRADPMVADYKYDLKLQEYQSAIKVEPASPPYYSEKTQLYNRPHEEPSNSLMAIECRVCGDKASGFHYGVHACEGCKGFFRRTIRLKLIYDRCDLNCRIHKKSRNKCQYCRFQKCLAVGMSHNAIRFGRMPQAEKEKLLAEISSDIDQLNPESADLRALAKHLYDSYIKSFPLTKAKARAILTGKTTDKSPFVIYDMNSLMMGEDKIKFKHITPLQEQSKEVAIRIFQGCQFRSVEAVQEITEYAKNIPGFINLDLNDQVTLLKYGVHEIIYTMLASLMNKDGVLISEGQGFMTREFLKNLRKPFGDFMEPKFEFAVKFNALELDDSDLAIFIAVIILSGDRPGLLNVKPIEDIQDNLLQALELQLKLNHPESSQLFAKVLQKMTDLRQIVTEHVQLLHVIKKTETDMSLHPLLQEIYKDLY
Outline: (§1)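 3T3-L1 cells grown in DMEM with 10% FBS. At confluence, differentiation started with 1 μM dexamethasone, 0.5 mM IBMX and 5 μg/mL insulin for 2 days. Ligands then added at 1–1000 nM. After 6 days cells stained with Oil Red O and adipogenesis read as absorbance at OD550. Error bars are SD.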

[5] = biological target: T3, Peroxisome proliferator-activated receptor gamma (Mus musculus); assay: Agonist activity at PPAR-gamma in mouse 3T3-L1 cells assessed as induction of triglyceride accumulation at 1 to 1000 nM after 6 days by Oil Red O staining; format: cell-based; outline: as §1
[6] = biological target: T3, Peroxisome proliferator-activated receptor gamma (Mus musculus); assay: Agonist activity at PPAR-gamma in mouse 3T3-L1 cells assessed as adipocyte differentiation at 1 to 1000 nM after 6 days by Oil Red O staining; format: cell-based; outline: as §1
OCUM-2MD3 [7] = assay: Induction of apoptosis in human OCUM-2MD3 cells after 72 hrs by Hoechst 33342/propidium iodide staining-based fluorescence microscopy; format: functional, cell-based
Outline: (§2)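 OCUM-2MD3 cells grown in DMEM/F12 (1:1); OUMS-24 normal fibroblasts grown in DMEM; both media with 10% FBS, 100 μg/mL kanamycin and 0.5 μg/mL Fungizone. Cells plated, incubated 24 h, then treated with compound at 1–100 μM for 72 h. Stained with 1 μg/mL Hoechst 33342 plus 5 μg/mL propidium iodide for 20 min in the dark and examined by fluorescence microscopy. Cells with fragmented or shrunken nuclei counted as apoptotic; result given as % increase over DMSO control.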

[8] = biological target: T3, Peroxisome proliferator-activated receptor gamma (Mus musculus); assay: Partial agonist activity at PPAR-gamma in mouse 3T3-L1 cells assessed as adipocyte differentiation at […] after 6 days by Oil Red O staining; format: cell-based; outline: as §1
[9] = Induction of apoptosis in human OUMS-24 cells at 100 uM after 72 hrs by Hoechst 33342/propidium iodide staining-based fluorescence microscopy; format: cell-based; conditions: oums-24, 72 h; outline: as §2
OCUM-2MD3 [10] = assay: Induction of apoptosis in human OCUM-2MD3 cells at 10 to 100 uM after 72 hrs by Hoechst 33342/propidium iodide staining-based fluorescence microscopy; format: functional, cell-based; outline: as §2
[11] = Induction of apoptosis in human OUMS-24 cells after 72 hrs by Hoechst 33342/propidium iodide staining-based fluorescence microscopy; format: cell-based; conditions: oums-24, 72 h; outline: as §2

SMILES	EC50 [1] [nM]	Efficacy [2] [%]	solubility thermodynamic at 48 h [3] [µg/mL]	also measured
CCCOc1ccc(C[C@@H](Cc2ccccc2)C(=O)O)cc1CNC(=O)c1ccc(-c2ccccc2C)cc1	73.8	72.7	< 1	
CCCOc1ccc(C[C@@H](Cc2ccccc2)C(=O)O)cc1CNC(=O)c1ccc(-c2cccnc2)cc1	844	100	69.5 (≈ 137 µM)	
CCCOc1ccc(C[C@@H](Cc2ccccc2)C(=O)O)cc1CNC(=O)c1ccc(-c2ccncc2)cc1	1690	108	34.1 (≈ 67 µM)	
CCCOc1ccc(C[C@@H](Cc2ccccc2)C(=O)O)cc1CNC(=O)c1ccc(-c2cccs2)cc1	65.2	76	< 1	
CCCOc1ccc(C[C@@H](Cc2ccccc2)C(=O)O)cc1CNC(=O)c1ccc(-c2ccccc2F)cc1	49.5	95	< 1	
CCCOc1ccc(C[C@@H](Cc2ccccc2)C(=O)O)cc1CNC(=O)c1ccc(-c2cncnc2)cc1	3100	82.7	190 (≈ 373 µM)	
CCCOc1ccc(C[C@@H](Cc2ccccc2)C(=O)O)cc1CNC(=O)c1ccc(-c2cccc(F)c2)cc1	28.7	99.7	< 1	
CCCOc1ccc(C[C@@H](Cc2ccccc2)C(=O)O)cc1CNC(=O)c1ccc(-c2cnccn2)cc1	714	58.2	32.2 (≈ 63.2 µM)	
CCCOc1ccc(C[C@H](CC)C(=O)O)cc1CNC(=O)c1ccc(C23CC4CC(CC(C4)C2)C3)cc1				Activity [4]: Dose-dependent effect; Activity [5]: Active; Activity [6]: Active
CCCOc1ccc(C[C@@H](Cc2ccccc2)C(=O)O)cc1CNC(=O)c1ccc(-c2ccccc2)cc1	85.9	95.7	< 1	
CCCOc1ccc(C[C@@H](Cc2ccccc2)C(=O)O)cc1CNC(=O)c1ccc(-c2ccc(F)cc2)cc1	103	104	< 1	
CCCOc1ccc(C[C@@H](Cc2ccccc2)C(=O)O)cc1CNC(=O)c1ccc(-c2ccccn2)cc1	186	113	17 (≈ 33.4 µM)	
CCCOc1ccc(C[C@@H](Cc2ccccc2)C(=O)O)cc1CNC(=O)c1ccc(-c2ncccn2)cc1	34.6	65	301 (≈ 591 µM)	Activity [5]: Active; Activity (OCUM-2MD3 [7]): Dose-dependent effect; Activity [8]: Active; Activity [6]: Active
CCCOc1ccc(C[C@H](Cc2ccccc2)C(=O)O)cc1CNC(=O)c1ccc(C23CC4CC(CC(C4)C2)C3)cc1			< 1	Activity (OCUM-2MD3 [7]): Dose-dependent effect; Activity [9]: Toxic; Activity (OCUM-2MD3 [10]): Active
CCc1ccc(CCOc2ccc(CC3SC(=O)NC3=O)cc2)nc1 (centres undefined) [PIOGLITAZONE]				Activity (OCUM-2MD3 [7]): Dose-dependent effect; Activity [11]: Non-toxic
